Experimental findings from PMC7641989 (Nature biotechnology, 2020) are described below.

The nature of data set [1]: Pharmacokinetics, LC-MS SIM quantitation in plasma. In kind it is in vivo, mouse. To be noted: pharmacokinetic and excretion studies, result in words.
Data set [2] has as its system WD-fed LDLr-/- mice. The data set can be described thus: In vivo safety during 10-week daily oral dosing. Further details: species or system mouse. The essentials:
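Mice were weaned at 4 weeks and fed chow, then switched at 8–12 weeks to Western diet for 10 weeks. Test compound was dissolved by sonication in PBS (pH 7.4) with 1% sucrose, given ad libitum in drinking water at 180 µM and refreshed daily or every other day. Vehicle controls received PBS/1% sucrose. Liver enzyme activities in plasma were measured by enzymatic assays.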

Data set [3] has as its system WD-fed LDLr-/- mice. The data set can be described thus: Plasma total cholesterol in peptide-treated WD-fed mice. In kind it is in vivo, mouse. The essentials: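 Western-diet-fed LDLr-/- mice received test compound at 180 µM in drinking water (PBS pH 7.4, 1% sucrose; vehicle controls) starting with the diet switch. Plasma total cholesterol was measured enzymatically at the two-week blood draw. Results given as mean ± SD.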

Data set [4] is described as follows: LC-MS SIM quantitation of peptide levels in feces. Format: in vivo, mouse. The conditions noted are these: pharmacokinetic and excretion studies, result in words. The method in brief:
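Intact test compound was measured in extracted feces by LC-MS selected ion monitoring of the parent ions. Standard curves came from two independent extractions. Fecal samples were taken at week 5 (n=4 mice per group) and measured in duplicate. Daily dry fecal output was weighed over 24 h in individually housed mice. Expected maximum fecal level was calculated from the 0.18 mM drinking-water concentration, water intake and fecal output.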

For data set [5], the system named is WD-fed LDLr-/- mice. Put plainly: Analysis of atherosclerosis. The conditions noted are these: completion of the 10-week study, en face staining, vs vehicle. In kind it is in vivo, mouse. The method in brief: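 LDLr-/- mice, moved from chow to Western diet (15.8% fat, 1.25% cholesterol, no cholate) at 8–12 weeks, given test compound at 180 µM in drinking water (PBS pH 7.4, 1% sucrose; vehicle alone for controls) for 10 weeks. Lesions assessed by en face staining of the entire aorta and by aortic root sectioning. n=8 treated, 18 vehicle; mean ± SD, one-way ANOVA with Dunnett test.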

Data set [6] has as its system gut microbiota from cecum of WD-fed LDLr-/- mice. Put plainly: In vitro en masse gut microbiota screening assay. In kind it is cell-based, mouse. The conditions noted are these: en masse screen, result in words. The method in brief: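 Cecal contents came from female LDLr-/- mice (8–10 weeks) fed WD for two weeks, pooled from 3 co-housed mice, with all steps anaerobic. The PBS suspension was diluted 1:12.5 in Chopped Meat Carbohydrate Broth and dosed with test compound at a final 16 or 64 µM. Ampicillin (4 µg/mL) and chloramphenicol (8 µg/mL) were controls. Samples ran 20 h at 37 °C with hourly OD600, then 16S sequencing gave genus-level Shannon diversity and the Bacteroidetes:Firmicutes ratio.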

The mark [7] stands for this setting: 10 weeks daily oral administration, n=7 treated mice.

Where a SMILES comes first, the peptide text is derived from it. [ ]: non-standard residue; d: D form.

Regarding `CC(C)C[C@@H]1NC(=O)[C@@H](Cc2c[nH]c3ccccc23)NC(=O)[C@H](CCCCN)NC(=O)[C@@H](Cc2c[nH]cn2)NC(=O)[C@H](CO)NC(=O)[C@@H](Cc2c[nH]cn2)NC(=O)[C@H](CCCCN)NC(=O)[C@@H](Cc2c[nH]c3ccccc23)NC1=O` [peptide 1] (cyclo([dW]L[dW]K[dH]S[dH]K)), the oral systemic bioavailability entry in data set [1] is “non-absorbable (lack oral systemic bioavailability)”. For the same compound, the “signs of discomfort or toxicity” value in the data set on WD-fed LDLr-/- mice [2] (10-week daily-dosing regimen, ad libitum in the drinking water, ~35 mg/kg/day) was “no signs of discomfort or toxicity”. In addition, in the data set with WD-fed LDLr-/- mice [2] (setting [7]), the “liver weights and spleen weights” value is given as “did not significantly differ from vehicle controls”; the “plasma levels of ALT and AST” value was “did not significantly differ from vehicle controls”. In addition, the body weights result in the data set on WD-fed LDLr-/- mice [2] (during the 10-week treatment, n=7 treated mice) is reported as “did not differ from vehicle controls”. For the same compound, the “reduction of plasma total cholesterol compared to the untreated WD group” value in the data set on WD-fed LDLr-/- mice [3] (two-week time point, oral in drinking water, ~35 mg/kg/day) is given as 37%. Also, the “stability in the gut” value in data set [4] is “remain largely intact throughout the gut”. Besides, the “reduction of whole aorta atherosclerotic lesion area” value in the data set on WD-fed LDLr-/- mice [5] stood at 37%. The “remodeling of the microbiota community in vitro” value in data set [6] is “did remodel the microbiota community in vitro”.
On to `NC(=O)CC[C@@H]1NC(=O)[C@@H](Cc2c[nH]cn2)NC(=O)[C@H](Cc2c[nH]cn2)NC(=O)[C@@H](CCC(N)=O)NC(=O)[C@H](Cc2ccc(O)cc2)NC(=O)[C@@H](Cc2c[nH]c3ccccc23)NC(=O)[C@H](Cc2c[nH]c3ccccc23)NC(=O)[C@@H](Cc2ccccc2)NC1=O` [peptide 15] (cyclo(H[dH]Q[dF]W[dW]Y[dQ])), for which the “total plasma cholesterol compared to vehicle controls” value in the data set on WD-fed LDLr-/- mice [3] (2-wk timepoint, oral dosing, result in words) is on record as “did not reduce plasma total cholesterol levels”. Moreover, in data set [6], the “remodeling of the microbiota community in vitro” value is “remodeled the gut microbiota in vitro, but not toward a CHD-like state”.
